Measurements taken from PMC6688896 (Bioorganic & medicinal chemistry, 2018).
Where two headings read alike, the source gives them in different places.

How the values were obtained:
[1] = Body weight in CRC240 PDX xenograft study; assay type: in vivo; conditions: DK419 1 mg/kg orally daily for 11 days, tumor-bearing NOD/SCID mice
[2] = Plasma pharmacokinetics after oral dose; assay type: in vivo, NOD/SCID mice; conditions: DK419 1 mg/kg oral, mice
In short: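 Test compound at 0.2 mg/mL in 10% N-methylpyrrolidinone/90% PEG300, single oral 1 mg/kg to NOD/SCID mice (n = 4). Serial tail-vein blood into heparin, pre-dose to 72 h. Plasma extracted with ethyl acetate plus an internal standard analog, then LC/MS/MS; calibration range 2.4 (LLOQ) to 1000 ng/mL. Parameters from compartmental (first-order absorption/elimination) and non-compartmental analysis.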

pAMPK in CCD841Co cells = experiment: Phospho-AMPK levels by Western blot; assay type: cell-based; conditions: whole cell lysate, vs DMSO control
In short: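 CCD841Co cells grown in MEM with 1 mM pyruvate, non-essential amino acids, 10% FBS. Plated at 0.27 million/well on poly-D-lysine-coated 12-well plates and attached overnight. Medium replaced with test compound or DMSO diluted in DMEM with 2 mM pyruvate and 2 mM L-glutamine. Lysed in Laemmli buffer; immunoblotted for phospho-AMPK (Thr172) and total AMPK, β-actin loading control.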

CRC240 PDX tumors = experiment: CRC240 PDX xenograft tumor growth; assay type: in vivo, NOD/SCID mice; conditions: vs vehicle, n = 3
In short: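 CRC240 PDX tissue washed and minced in PBS at 150 mg/ml, 200 μl implanted in NOD/SCID flanks. At about 100 mm3, mice randomized and dosed orally once daily for 11 days with test compound suspended at […] in 10% 1-methyl-2-pyrrolidinone/90% PEG300, or vehicle. Tumor size and body weight on days 0, 4, 8, 11; mean ± SEM, n = 3; two-tailed Student's t test vs vehicle.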

CCD841Co colonic cells = experiment: Oxygen consumption rate, Seahorse XFp analyzer; assay type: cell-based; conditions: 1 μM, vs DMSO control media
In short: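 CCD841Co cells seeded at 8000 cells/well in XFp miniplates and attached overnight (37 °C, 5% CO2). Basal OCR recorded, then 1 μM test compound or DMSO in media added. Mito Stress Test followed with sequential 1 μM oligomycin, 1 μM FCCP, and 0.5 μM rotenone plus antimycin A. Mean ± SD, n = 2.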

six CRC tumor cell lines = experiment: MTS cell proliferation assay, panel of six CRC cell lines; assay type: cell-based; conditions: 72 h, read-out: IC50 values, range over the six CRC cell lines
In short: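 Six CRC lines, each in its own medium (Leibovitz's, McCoy's 5A, MEM or RPMI) with 10% FBS and penicillin-streptomycin. Seeded at 5000 cells/well, then exposed 72 h to test compound over 0.04–10 μM or 0.001–10 μM depending on compound. Viability by colorimetric MTS; IC50 from curve fitting.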

[3] = Niclosamide 200 mg/kg oral, mice, plasma, non-compartmental, cited from earlier work
HCT116 cells = conditions: 0.5 and 1.5 μM; cited from earlier work

Compound | body weight [1] | time for which plasma levels were sustained [2] | AUCinf ([2]; plasma, compartmental) | AUCinf/DOSE ([2]; plasma, compartmental) | CL/F ([2]; plasma, compartmental) | Vd/F ([2]; plasma, compartmental) | AUCinf ([2]; plasma, non-compartmental) | AUCinf/DOSE ([2]; plasma, non-compartmental) | CL/F ([2]; plasma, non-compartmental) | Vd/F (Vz) ([2]; plasma, non-compartmental) | AUC0-LAST ([2]; plasma, non-compartmental, 0–72 h) | pAMPK levels by Western blot (pAMPK in CCD841Co cells) | growth of CRC240 PDX tumors (tumor volume) (CRC240 PDX tumors; DK419 1 mg/kg orally daily for 11 days) | oxygen consumption rate (CCD841Co colonic cells) | IC50 (six CRC tumor cell lines) [nM] | AUC0-LAST ([3]; 0–24 h) | AUCinf [3] | oxygen consumption rate (HCT116 cells) | growth of CRC240 PDX tumors (tumor volume) (CRC240 PDX tumors; Niclosamide 72 mg/kg orally daily for 11 days)
O=C(Nc1ccc(C(F)(F)F)cc1)c1cc(Cl)cc2nc(C(F)(F)F)[nH]c12 [DK419, 6-chloro-2-(trifluoromethyl)-N-(4-(trifluoromethyl)phenyl)-1H-benzo[d]imidazole-4-carboxamide] | Neither DK419 nor Niclosamide produced a change in body weight | more than 24 hours | 16300 ng·h/mL (per kg BW) | 16.3 µg·h/mL (per mg) | 0.06 L/h (per kg BW) | 0.98 L (per kg BW) | 16900 ng·h/mL (per kg BW) | 16.9 µg·h/mL (per mg) | 0.06 L/h (per kg BW) | 0.80 (Vz) L (per kg BW) | 16.8 ( 0–72 h) h μg/mL (per kg BW) | increased the levels of pAMPK | inhibited the growth of CRC240 PDX tumors compared to vehicle control | increases the rate of oxygen consumption | 70 to 360 |  |  |  | 
O=C(Nc1ccc([N+](=O)[O-])cc1Cl)c1cc(Cl)ccc1O [Niclosamide, reference compound] |  |  |  |  |  |  |  |  |  |  |  | increased pAMPK levels versus control |  | increases the oxygen consumption rate | 110 to 2390 | 1.01 ( 0–24 h) h μg/mL (per kg BW) | 1020 ng·h/mL (per kg BW) | caused oxygen consumption rate to increase | inhibited tumor growth
